≈ marks a conversion by molar mass, not a printed value. Calls of active or inactive are those of the source. The calls are words filed in the database; no cut-off is given here.
Columns and labels:
[1] = system: Staphylococcus aureus; assay: Induction of degradation of Staphylococcus aureus A170 biofilm at 30 ug/ml after 24 hrs by crystal violet staining method relative to control; type: functional; details: in the assay text read “after 8 hrs” for “after 24 hrs”
[2] = system: Salmonella typhimurium; assay: Antimicrobial activity against Salmonella typhimurium after 24 hrs by microbroth dilution method; type: functional, Salmonella enterica subsp. enterica serovar Typhimurium; details: Salmonella enterica, read-out: MIC100
In short: (§1)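 Two-fold serial dilutions, six replicates each, inoculated with about 5 × 10^5 CFU/mL in cation-adjusted Mueller-Hinton broth 2. Incubated at 37 °C, 160 rpm, 24 h. OD600 taken at 0 and 24 h; T0 subtracted; % inhibition calculated relative to the bacteria-plus-broth control. MIC is the lowest concentration giving 100% inhibition.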

[3] = system: Staphylococcus aureus; assay: Antimicrobial activity against Staphylococcus aureus A170 after 24 hrs by microbroth dilution method; type: functional; details: A170, 24 h, read-out: MIC100; in short: as §1
[4] = system: Candida albicans; assay: Induction of degradation of Candida albicans SC5314 biofilm at 20 ug/ml after 24 hrs by XTT assay relative to vehicle-treated control; type: functional, organism-based; details: in the assay text read “after 8 hrs” for “after 24 hrs”
[5] = system: Staphylococcus aureus; assay: Induction of degradation of Staphylococcus aureus A170 biofilm at 50 ug/ml assessed as concentration required for complete degradation after 24 hrs by crystal violet staining method relative to control; type: functional; details: in the assay text read “after 8 hrs” for “after 24 hrs”
[6] = system: Candida albicans; assay: Antibiofilm activity against Candida albicans SC5314 at 8 to 60 ug/ml after 24 hrs by crystal violet staining method relative to control; type: functional, organism-based
[7] = system: Pseudomonas aeruginosa; assay: Antimicrobial activity against Pseudomonas aeruginosa ATCC 27853 after 24 hrs by microbroth dilution method; type: functional; details: ATCC 27853, 24 h, read-out: MIC100; in short: as §1
[8] = system: Listeria monocytogenes; assay: Antimicrobial activity against Listeria monocytogenes after 24 hrs by microbroth dilution method; type: functional; details: read-out: MIC100; in short: as §1
[9] = system: Candida albicans; assay: Antimicrobial activity against Candida albicans SC5314 after 24 hrs by microbroth dilution method; type: functional; details: SC5314, 24 h, read-out: MIC100
In short: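 CLSI broth microdilution in RPMI 1640 (L-glutamine, no glucose or NaHCO3) buffered to pH 7.0 with 0.165 M MOPS. Two-fold serial dilutions inoculated with 2.5 × 10^3 yeast/mL and incubated at 35 °C for 24 h, using three plates. MIC read visually as the lowest concentration giving optically clear wells versus the drug-free control.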

[10] = system: Staphylococcus aureus; assay: Antibiofilm activity against Staphylococcus aureus A170 at 25 ug/ml after 24 hrs by crystal violet staining method relative to control; type: functional, organism-based
[11] = system: Candida albicans; assay: Antimicrobial activity against Candida albicans SC5314 assessed as inhibition of hyphae formation after 24 hrs by inverted microscopy; type: functional, organism-based
In short: (§2)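 Stationary yeast cells at 6 × 10^6 cells/mL in pre-warmed hypha-inducing RPMI 1640 (2.5% fetal calf serum, 20 mM HEPES, 2 mM L-glutamine, 16 mM NaHCO3, pH 7.0). Compound at 1–50 […]. After 24 h at 37 °C, wells examined by inverted microscope for morphology and hyphae formation.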

[12] = system: Candida albicans; assay: Antimicrobial activity against Candida albicans SC5314 assessed as inhibition of germination at 10 ug/ml after 24 hrs by inverted microscopy; type: functional, organism-based; in short: as §2
[13] = system: Staphylococcus aureus; assay: Antibiofilm activity against Staphylococcus aureus A170 at 30 ug/ml after 24 hrs by crystal violet staining method relative to control; type: functional, organism-based

Compound	Activity [1]	MIC [2]	MIC [3]	Activity [4]	Activity [5]	Activity [6]	MIC [7]	MIC [8]	MIC [9]	Activity [10]	inhibition [11]	inhibition [12]	Activity [13]
C=CCc1cc(/N=N/c2ccc(O)cc2)ccc1O	>60%	> 60 µg/mL	20 µg/mL (≈ 78.7 µM)	Active	50 µg/mL	Active	> 60 µg/mL	25 µg/mL (≈ 98.3 µM)	20 µg/mL (≈ 78.7 µM)	Active			
CCCc1cc(/N=N/c2ccc(O)cc2)ccc1O	>60%	> 60 µg/mL	20 µg/mL (≈ 78 µM)	Active	50 µg/mL	Active	> 60 µg/mL	25 µg/mL (≈ 97.5 µM)	20 µg/mL (≈ 78 µM)	Active	Dose-dependent effect	Active	
Cc1cc(/N=N/c2ccc(O)cc2)cc(C)c1O	40%	> 60 µg/mL	20 µg/mL (≈ 82.5 µM)	Active	50 µg/mL	Active	> 60 µg/mL	25 µg/mL (≈ 103 µM)	17 µg/mL (≈ 70.2 µM)				Active
C=CCc1cc(/N=N/c2ccc(O)cc2)cc(C)c1O	>60%	> 60 µg/mL	25 µg/mL (≈ 93.2 µM)	Active	50 µg/mL	Active	> 60 µg/mL	> 60 µg/mL	15 µg/mL (≈ 55.9 µM)	Active			
Oc1ccc(/C=C/c2cc(O)cc(O)c2)cc1 [RESVERATROL]		> 400 µg/mL	100 µg/mL (≈ 438 µM)				> 400 µg/mL		> 128 µg/mL				
CCc1cc(/N=N/c2ccc(O)cc2)ccc1O	>60%	> 60 µg/mL	30 µg/mL (≈ 124 µM)	Active	50 µg/mL	Active	> 60 µg/mL	50 µg/mL (≈ 206 µM)	30 µg/mL (≈ 124 µM)	Active			

From ChEMBL document CHEMBL3108699, “Small azobenzene derivatives active against bacteria and fungi” (2013)
